cardiac RTF act: increases calcium sensitivity of human cardiac regulated thin filaments. 340,000 tested, 0.24% active. P19429+P45379. IANBD-labeled TnC RTF fluorescence at EC20 calcium; 0% EC20 calcium, 100% full calcium. activation, % at 7.2 µM;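 active = activation above the mean over all tested compounds plus 3 SD, cut at about 30% in these data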;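 note: rise in fluorescence read as greater calcium sensitivity of cardiac thin filaments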
Efflux pump mplx: inhibitors of Candida antifungal efflux pumps expressed in yeast; S. cerevisiae Candida pump triplex, Nile Red efflux; inhibition, % at 10 µM; 330,000 tested, 0.44% active; AID 485275;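 active = plate passing quality check with inhibition over a set limit, or well fluorescence over plate mean plus 4 SD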;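 note: Nile Red retained in pooled yeast measured as flow cytometry median fluorescence; 0% = buffer negative control and 100% = Enniatin B positive control; higher means more Nile Red kept so more efflux inhibition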
Mot1-301 SUMO: inhibitors of SUMOylation pathway: yeast Mot1-301 growth rescue; growth rescue, % at 18.8 µM; 320,000 tested, 1% active; S. cerevisiae Mot1-301 growth rescue, ATP luminescence, 38.5C; percent above DMSO median, 100 means doubled;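 active = every valid replicate shows activation above 250% relative to neutral control wells; inactive = the rest, any valid replicate at or below 250%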;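 note: OY570 slx delta 5 strain wells were the positive control but not used for scaling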
Cardiac RTF inh: cardiac RTF calcium desensitization. P19429+P45379. IANBD-labeled cardiac RTF, Ca2+ fluorescence. inhibition, % at 7.15 µM. 340,000 tested, 0.12% active;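 active = inhibition above the mean inhibition of all tested compounds plus 3 SD, cut at about 17% in these data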;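 note: assay run at fixed EC70 calcium of 1.6 mM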
UCH37 inh: human UCH37 deubiquitinating enzyme inhibition; Q9Y5K5; purified proteasome/UCH37, Ub-AMC cleavage fluorescence; inhibition, % (no concentration beside the values); 330,000 tested, 0.33% active; AID 588478;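 active = mean inhibition over replicate wells above about 20%, limit read from the data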;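 note: 0% = compound-free wells with enzyme and 100% = wells lacking proteasome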
Target sequence (Q9Y5K5 whole entry, looked up): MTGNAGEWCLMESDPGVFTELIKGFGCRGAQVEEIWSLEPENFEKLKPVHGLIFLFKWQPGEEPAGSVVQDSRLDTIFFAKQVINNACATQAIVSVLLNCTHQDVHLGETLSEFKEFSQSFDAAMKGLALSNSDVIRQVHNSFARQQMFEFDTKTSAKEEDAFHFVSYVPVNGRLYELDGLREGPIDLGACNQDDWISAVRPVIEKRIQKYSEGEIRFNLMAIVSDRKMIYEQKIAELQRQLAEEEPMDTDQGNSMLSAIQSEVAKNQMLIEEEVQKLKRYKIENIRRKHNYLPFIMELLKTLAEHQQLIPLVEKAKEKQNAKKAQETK
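Assay system: Proteasome-bound UCH37. Buffer or medium: pH 7.4 Tris-HCl (50 mM) with ovalbumin, ATP-MgCl2, DTT. Incubation: 30 min preincubation with enzyme, 25 min cleavage at room temperature. Measured by: fluorescence, ex 355 nm, em 460 nm. Read-out basis: percent inhibition. Control set: wells without proteasome as full block, compound-free enzyme plus substrate as uninhibited.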
ARNT TACC3 PPI: ARNT/TACC3 interaction disruption | Q9Y6A5 | AlphaScreen His-ARNT PAS-B/GST-TACC3 binding, luminescence; TACC3 fragment carries E629A point mutation | inhibition, % at 9.99 µM | 390,000 tested, 0.66% active;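 active = mean inhibition of replicates at least 50% and at least half of replicates each reaching 50%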;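 note: 0% = complete ARNT plus TACC3 wells and 100% = ARNT alone without TACC3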
RTF inh confirm: confirmation of inhibitors of cardiac thin filament calcium sensitivity; shares compounds with Cardiac RTF inh; reconstituted cardiac thin filaments, calcium sensitivity fluorescence; inhibition, % at 7.15 µM; 360 tested, 8% active; in the data active = inhibition above about 18%
An asterisk follows results filed as active; . = no result shown. Shown are actives, neighbours in structure and some others; about 2.1% of the full set was active somewhere.

SMILES	cardiac RTF act	Efflux pump mplx	Mot1-301 SUMO	Cardiac RTF inh	UCH37 inh	ARNT TACC3 PPI	RTF inh confirm
CN1CCN(/N=C/c2ccc(Br)cc2)CC1	-2	0	-3	20*	.	5	-6
O=C(Nc1ccc(F)cc1)c1ccc(CSc2ccc(Cl)cc2)o1	-5	0	-13	-2	6	-6	.
Cc1nc2ccccc2n1CC(=O)c1ccccc1	1	0	345	-3	1	-10	.
Cc1ccc(C)n1Cc1ccc(C(=O)O)cc1	-35	0	-8	71*	30*	-7	22*
CC(CCc1ccc2c(c1)OCO2)=N/N=C1/NC(=O)CC(C(=O)Nc2ccccc2)S1 (centres undefined)	.	.	.	.	7	.	.
COc1cccc(Cn2cc(C=NNC(=O)c3cc(O)cc(O)c3)c3ccccc32)c1	.	.	.	.	-28	.	.
COc1ccc(CCN(Cc2ccccn2)C(=S)Nc2cccc(SC)c2)cc1OC	-4	0	13	20*	6	-5	-1
CCOC(=O)[C@H](CCc1ccccc1)N[C@@H](C)C(=O)N1C(C(=O)O)C[C@@H]2CCC[C@@H]21 (some centres undefined)	2	0	-4	23*	0	-3	-3
CC(C)(C)C1CCc2c(C(=O)NNC(=O)CCCC(=O)O)csc2C1 (centres undefined)	-3	0	16	17*	5	-3	0
C[C@@H](N)C(=O)NCC1CCC(C(=O)N[C@@H](Cc2ccccc2)C(=O)O)CC1 (some centres undefined)	.	.	.	.	4	.	.
CCN(CC)C(=O)c1sc2nc(-c3ccncc3)[nH]c(=O)c2c1C	0	0	-22	-14	-15	.	.
O=C1C(=Cc2ccco2)CCC1=Cc1ccco1	3	.	.	29*	-1	-2	60*
COc1ccc(NC(=O)CN(C)C(=O)c2cc3c(s2)CCC3)cc1	-4	0	3	20*	.	-1	0
CC(=NNC(=O)CCCOc1ccc(Cl)cc1C)c1ccc(C)o1	.	.	.	.	0	.	.
CCc1ccccc1NC(=O)C1(S(=O)(=O)c2ccc(C)cc2)CC1	-7	0	4	17*	0	1	-1
C=C1CCC(C)C(C)(CCC2=CCOC2=O)CC=CC=C1C(=O)O (centres undefined)	.	.	.	.	1	.	.
CNC(=O)Oc1ccc2c(c1)[C@]1(C)CCN(C)C1N2C (some centres undefined)	0	0	2	17*	3	0	-3
CC1CCCCN1C(=O)c1cc(Cl)ccc1[N+](=O)[O-] (centres undefined)	-2	0	3	20*	2	-3	-2
COc1ccc(/C=C/C(=O)NC(=S)Nc2ccc(C(=O)O)cc2)cc1	33*	0	13	58*	-6	3	-4
O=C(CSc1nc2ccccc2n1CCc1ccccc1)c1ccc(O)c(O)c1	-17	.	.	18*	4	7	10
CCN(CC(=O)NCc1cccs1)CC(=O)Nc1ccc(C(N)=O)cc1	5	0	-15	-5	5	8	.
CC(=O)NC(=S)Nc1ccccc1F	-6	0	2	-9	2	-9	.
CN(c1ccccc1)S(=O)(=O)c1ccccc1Br	4	0	-13	17*	.	-6	0
O=S(=O)(NCCC1=CCCCC1)c1cccc2nsnc12	-6	.	.	-4	7	5	.
CCOc1ccc(C2C(C(=O)c3cccs3)=C(O)C(=O)N2Cc2cccnc2)cc1 (centres undefined)	6	0	-6	19*	2	2	1
SMILES	cardiac RTF act	Efflux pump mplx	Mot1-301 SUMO	Cardiac RTF inh	UCH37 inh	ARNT TACC3 PPI	RTF inh confirm
Cc1ccc(NC(=O)CSc2nnc3n2CCCCC3)cc1	3	0	53	22*	3	-11	-6
CC1CCN(C(=O)COC(=O)CSc2ccc(C(N)=O)cc2[N+](=O)[O-])CC1	-1	0	4	17*	7	-8	1
Cc1cccc(NN=C(C(N)=O)C2=NC(C)(C)Cc3ccccc32)c1	.	.	.	.	6	.	.
CCCNC(=O)OC[C@H]1O[C@H](CCON=C[C@@H](NS(=O)(=O)c2ccc(C)cc2)[C@H](C)/C=C/CC(=O)OC)C=C[C@@H]1Oc1ccc(OC)cc1	.	.	.	.	-2	.	.
COc1ccc(-c2nn(-c3ccccc3)cc2C(=O)NCCCn2ccnc2)cc1	-4	0	-5	26*	3	3	-8
COc1ccccc1CN(C)CC(=O)Nc1ccc(Cl)cc1C(F)(F)F	3	0	8	18*	0	-3	-3

Screening data from PubChem BioAssay.
